Source: PubChem
Hits are enriched below; roughly 1.4% of the tested compounds scored in any of these assays.
NR2E3 ag-1: activates human photoreceptor nuclear receptor NR2E3; Q9Y5X4; 320,000 tested, 0.12% active; GST-NR2E3/biotin-RetCOR TR-FRET, 1536-well; AID 2300; inhibition of corepressor binding, % at 4.78 µM;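 active means percent inhibition above the cutoff of mean plus 3 SD of all tested compounds, set per screening campaign, cut at about 20% in these data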;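 further: 0% = DMSO wells and 100% = biotin wells as full block of FRET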
Target sequence (Q9Y5X4 whole entry, looked up): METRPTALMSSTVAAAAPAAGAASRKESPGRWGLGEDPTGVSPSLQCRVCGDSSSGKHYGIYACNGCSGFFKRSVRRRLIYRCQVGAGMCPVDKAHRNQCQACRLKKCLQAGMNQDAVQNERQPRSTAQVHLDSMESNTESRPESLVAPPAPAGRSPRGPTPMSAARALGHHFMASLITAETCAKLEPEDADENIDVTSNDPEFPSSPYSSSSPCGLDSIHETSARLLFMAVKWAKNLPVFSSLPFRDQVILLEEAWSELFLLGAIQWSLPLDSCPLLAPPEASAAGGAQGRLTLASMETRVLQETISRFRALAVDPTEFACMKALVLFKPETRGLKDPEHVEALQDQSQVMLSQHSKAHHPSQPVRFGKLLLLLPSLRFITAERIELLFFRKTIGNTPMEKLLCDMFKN
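Material: NR2E3–RetCOR corepressor complex / Incubation: Compound–protein incubation for 5 h at 4 °C / Dosing: compound at 4.8 µM, single dose / Detection: time-resolved FRET / Benchmarks: high control biotin, low control 0.6% DMSO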
PG9 Ab binder: PG9 antibody binding by small molecule. TR-FRET gp120-PG9 antibody binding. inhibition, % at 6.7 µM. 360,000 tested, 0.43% active. AID 624416; in the data active means inhibition above about 8.5%
NR2E3 ag-2: activates human NR2E3 receptor; inhibition of corepressor binding, % at 3.98 µM; CHO-S Gal4-NCOR/VP16-NR2E3 two-hybrid, luciferase; 360,000 tested, 0.35% active; Q9Y5X4;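 active means inhibition above the mean of all tested compounds plus 3 SD, cut at about 70% in these data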;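 further: 0% = DMSO with NR2E3 transfected cells and 100% = cells lacking NR2E3 construct; higher means lower luciferase signal from less NR2E3 corepressor binding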
NR1D1 modulator: modulates human Rev-erb alpha binding to DNA; P20393; Rev-erbα–FITC-DNA binding, fluorescence polarization, 90 min; activity, % at 10 µM; 370,000 tested, 0.79% active; AID 1259318;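 active means activity above about 14%, limit read from the data; passing the limit was not always enough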;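 further: 0% = DMSO wells with 35 nM protein and 100% = DMSO wells with 750 nM protein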
NR1D1 mod conf: Rev-erb alpha (human) modulation, hit confirmation. shares compounds with NR1D1 modulator. Rev-erb alpha FITC-DNA binding, fluorescence polarization, 90 min. activation, % at 25 µM. 3,000 tested, 61% active;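 active means activation at or above a set limit, or at least 3 SD above the negative control mean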;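 further: 0% = 35 nM protein with DMSO and 100% = 750 nM protein high control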
RORg counter: RORgamma DNA-binding activity, dose-response counter-screen | shares compounds with NR1D1 modulator | purified RORgamma protein-FITC-DNA binding, fluorescence polarization | IC50, µM | 910 tested, 8% active | AID 1259320;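 active means Compounds whose fitted half-maximal concentration for disrupting protein-DNA binding is below 10 micromolar; the record names Rev-erb in its text, so the target is in doubt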
An asterisk follows results filed as active; i = inactive; / = no result given.

SMILES	NR2E3 ag-1	PG9 Ab binder	NR2E3 ag-2	NR1D1 modulator	NR1D1 mod conf	others
O=S(=O)(c1ccc2nc(N3CCN(c4ccc(F)cc4)CC3)ccc2c1)N1CCCCC1	-1.2	-0.6	-2.4	36.9*	27.0*
Cn1cc(SCC(=O)NCC2CCCO2)c2ccccc21 (centres undefined)	3.4	-1.9	1.8	29.6*	0.8
O=C(CSc1nnc(-c2ccncc2)n1-c1ccc(Cl)cc1)c1ccc(Cl)c(Cl)c1	/	/	/	31.1*	30.8*	RORg counter=>40
O=S(=O)(c1ccc2nc(N3CCN(c4ccccc4F)CC3)ccc2c1)N1CCCCC1	-0.9	0.1	9.9	41.1*	30.6*	RORg counter=>40
Cc1nc(NS(=O)(=O)c2ccc(Cl)s2)c2c3c(sc2n1)CCCC3	1.5	-0.8	20.2	2.6	/
CCc1nnc2sc(-c3ccc(NC(=O)CSc4ccc(Cl)cc4)cc3)nn12	0.8	-0.3	-14.1	32.2*	20.7*
COc1ccc(-n2c(SCC(=O)C(C)(C)C)nc3ccsc3c2=O)cc1	-0.6	3.2	-0.1	20.8*	19.9*
O=C1c2cccc3c(N4CCCCC4)ccc(c23)C(=O)N1c1ccc(O)cc1	1.2	-4.1	-28.2	-0.1	/
COCCNC(=O)CCCn1c(=O)c2cc(OC)c(OC)cc2n(CC(=O)Nc2ccccc2OC)c1=O	1.4	1.2	2.5	0.5	/
CCOC(=O)NC(=O)/C(C=Nc1ccc(Cl)cc1)=C(\C)O	-0.8	-1.4	8.2	3.2	/
Cc1ccc2nc(N3C(=O)C(O)=C(C(=O)c4cc5ccccc5o4)C3c3cccs3)sc2c1 (centres undefined)	6.8	/	-124.2	/	/
Cc1cc2nc(-c3cccc(Cl)c3)c(CC(C)(C)C)n2c(C)c1Br	/	1.0	-11.5	15.0*	8.9
Cc1csc(NC(=O)c2cccs2)n1	1.6	-1.6	-37.9	1.9	/
Cn1nnnc1-c1cc(Br)ccc1NC(=O)c1ccccc1	-3.3	-1.7	-23.2	72.4*	46.1*	RORg counter=>40
O=[N+]([O-])c1cc(-c2cnc3ccccc3n2)ccc1Cl	-3.6	-1.9	-33.3	92.7*	68.4*	RORg counter=>40
CSc1nc2cc(C)nn2c(-c2ccccc2Cl)c1C#N	-4.7	-1.3	0.8	41.7*	14.6
O=C(Cn1ccccc1=S)c1ccc(Cl)c(Cl)c1	-0.2	0.1	-21.4	-2.9	/
CSCCCNC(=S)N1CCN(S(=O)(=O)c2cccc(C(F)(F)F)c2)CC1	0.6	1.8	-43.6	-1.8	/
COC(=O)COc1ccc2cc(-c3ccc(OC)cc3)c(=O)oc2c1	-2.0	-1.4	-8.4	24.8*	-4.0
COc1ccccc1-c1cc(-c2ccccc2)nc(SC(C(N)=O)c2ccccc2)c1C#N (centres undefined)	5.9	8.2	-15.0	39.2*	20.2*
Nc1ccc2nc3c(=O)n(C4CCCCC4)c(=O)[nH]c3nc2c1	-6.9	-4.6	-58.2	76.6*	82.7*	RORg counter=>40
COc1ccc(C(=O)N2C(=O)c3ccc(N)cc3C2=O)cc1	-4.9	1.4	0.5	23.2*	6.6
O=C(Cc1cccs1)NNC(=S)NCc1ccco1	1.3	3.0	22.5	-3.2	/
CC(=O)Nc1ccc(C(=O)COC(=O)C2CCCCC2)c(F)c1	1.1	-3.2	3.6	-2.6	/
CCc1cc(-c2n[nH]c(C)c2-c2nc(C)cs2)c(O)cc1OC	4.0	-2.9	-34.2	-0.1	/
SMILES	NR2E3 ag-1	PG9 Ab binder	NR2E3 ag-2	NR1D1 modulator	NR1D1 mod conf	others
CC1CCN(S(=O)(=O)c2ccc3nc(N4CCN(c5ccccc5)CC4)ccc3c2)CC1	7.1	1.1	/	92.4*	56.7*	RORg counter=>40
CCc1cc2cc(C)ccc2nc1SCC(=O)NC1CCCC1	6.2	0.7	10.4	31.6*	34.6*	RORg counter=>40
O=c1[nH]c(-c2ccccc2F)nc2c1sc(=S)n2Cc1ccccc1	0.5	-3.0	-2.4	23.6*	2.4
O=C(c1cccs1)N1C[C@@H](O)[C@H](n2cc(-c3ccc(F)cc3)nn2)C[C@@H]1c1ccc(Cl)cc1	/	-1.3	-12.9	1.8	/
CCOC(=O)c1ccccc1NC(=O)c1cncc(Br)c1	/	1.4	-9.9	93.8*	76.9*	RORg counter=>40
CCC(C)C(=O)Nc1nnc(SCC(=O)N2C(C)CCCC2C)s1 (centres undefined)	-0.2	-2.4	-35.3	1.4	/
Cc1cc(=O)oc2cc(OCC(=O)Nc3ccc(S(=O)(=O)N(C)C)cc3)ccc12	-1.6	-1.0	11.3	23.2*	30.3*	RORg counter=>40
O=C(CCNC(=O)c1ccc(Cl)cc1)Nc1ccc(Cl)cc1F	-2.1	-3.6	13.9	7.4	/
O=[N+]([O-])c1ccc(Nc2ccccc2)c2nonc12	-3.4	-5.3	9.1	18.7	/
Cn1c2ccccc2n2c(=O)c(Cl)c(-c3ccccc3)c(C#N)c12	-0.9	0.4	-17.1	41.1*	33.2*	RORg counter=i
Cc1cc2nc3c(=O)n(CCc4ccccc4)c(=O)[nH]c3nc2cc1N	-1.9	-6.5	-32.2	37.8*	33.9*	RORg counter=2.13*
CN(C)/C=C/c1oc2ccc(O)cc2c1[N+](=O)[O-]	-12.2	-26.9	-38.8	37.1*	17.2
CCC(c1nnnn1-c1c(C)cccc1C)N1CCN(c2cccc(C(F)(F)F)n2)CC1 (centres undefined)	/	-0.6	-0.4	-3.8	/
CCOC(=O)c1cc(-c2ccccc2)sc1NC(=S)Nc1cccc(C)n1	-4.3	1.9	-2.7	26.1*	0.7
CCOC(=O)c1sc(=NC(=O)c2ccc(S(=O)(=O)N(C)c3ccccc3)cc2)n(C)c1C	2.8	-0.6	15.9	37.4*	29.1*
C/C(N)=C(/C#N)C(=O)CSc1cc(C)c2cc(C)cc(C)c2n1	1.6	2.0	-5.4	50.2*	27.5*
CCOC(=O)c1sc(NC(=O)c2ccccc2C(=O)O)c(C(=O)OCC)c1C	5.5	1.2	9.0	5.9	/
COc1ccc(CN(Cc2cc3cc(OC)c(OC)cc3[nH]c2=O)C(=O)NC2CCCCC2)cc1	-0.7	-0.7	-0.9	50.5*	77.8*	RORg counter=>40
O=C(O)c1cc2ccccc2c2c1C(=O)c1ccccc1-2	/	-6.1	-3.1	4.9	/
Cc1ccc(C(=O)N(CC(=O)NC2CCCCC2)c2ccccc2F)s1	0.3	1.6	-6.7	7.6	/
Cc1cccc(C)c1NC(=O)CN(C)C(=O)c1cccc(S(=O)(=O)N2CCN(c3ccc(F)cc3)CC2)c1	-0.5	1.5	11.2	-5.2	/
CCOC(=O)c1sc(NC(=O)c2ccccc2F)c(C(N)=O)c1C	-6.1	7.7	-4.5	20.0*	12.8
CCCSc1nc(N)c(C#N)c(-c2ccc(C)cc2)c1C#N	7.3	7.2	2.6	66.4*	32.5*
